≈ marks a conversion by molar mass, not a printed value. Like-named read-outs stand apart in the source and are kept apart here.
Assays:
[1] = target: T1, recombinant wild-type IDE (WT-IDE) (Homo sapiens, UniProt P14735); experiment: cell-free IDE activity assay with fluorogenic peptide substrate FRET1; type: biochemical
T1 sequence (P14735 1-1019): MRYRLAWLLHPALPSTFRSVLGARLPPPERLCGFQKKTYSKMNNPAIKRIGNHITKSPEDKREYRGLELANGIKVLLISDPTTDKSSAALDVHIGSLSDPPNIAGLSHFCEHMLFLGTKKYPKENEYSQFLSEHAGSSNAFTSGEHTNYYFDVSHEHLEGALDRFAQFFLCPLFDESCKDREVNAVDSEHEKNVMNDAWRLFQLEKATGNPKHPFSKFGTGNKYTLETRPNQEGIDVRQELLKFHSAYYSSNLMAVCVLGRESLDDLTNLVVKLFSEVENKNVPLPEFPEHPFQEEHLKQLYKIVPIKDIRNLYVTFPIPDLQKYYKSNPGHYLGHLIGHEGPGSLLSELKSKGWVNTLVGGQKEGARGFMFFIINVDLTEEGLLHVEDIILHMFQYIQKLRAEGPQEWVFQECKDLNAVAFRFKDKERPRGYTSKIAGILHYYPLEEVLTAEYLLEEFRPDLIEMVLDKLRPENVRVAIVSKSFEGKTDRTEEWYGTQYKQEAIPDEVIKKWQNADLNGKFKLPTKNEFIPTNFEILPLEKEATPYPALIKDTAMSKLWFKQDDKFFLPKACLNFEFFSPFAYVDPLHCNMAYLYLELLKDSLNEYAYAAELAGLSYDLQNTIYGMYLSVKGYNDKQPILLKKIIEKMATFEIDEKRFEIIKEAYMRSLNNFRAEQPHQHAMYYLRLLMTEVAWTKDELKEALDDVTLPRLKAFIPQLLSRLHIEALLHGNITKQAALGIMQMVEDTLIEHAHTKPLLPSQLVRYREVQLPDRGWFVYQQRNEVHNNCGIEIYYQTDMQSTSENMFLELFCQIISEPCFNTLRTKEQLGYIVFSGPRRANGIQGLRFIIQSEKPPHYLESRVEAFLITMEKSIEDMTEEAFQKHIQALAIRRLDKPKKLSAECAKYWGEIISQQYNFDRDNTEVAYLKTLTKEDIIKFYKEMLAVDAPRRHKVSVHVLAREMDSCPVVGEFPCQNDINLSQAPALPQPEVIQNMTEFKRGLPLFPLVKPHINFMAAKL

[2] = liver microsome stability, human; type: in vitro ADME; conditions: human liver microsomes
[3] = target: T2, IDE (Homo sapiens, UniProt P14735); experiment: insulin degradation, homogeneous time-resolved fluorescence-based assay; type: biochemical; conditions: read-out: IC50^app in vitro, insulin; insulin as substrate; n=4
T2 sequence (P14735 1-1019): T1 sequence (P14735 1-1019)

[4] = solubility in assay buffer; type: physicochemical; conditions: aqueous buffer
[5] = target: T3, WT-IDE (Homo sapiens, UniProt P14735); experiment: kinetics of irreversible inhibition; type: biochemical
T3 sequence (P14735 1-1019): T1 sequence (P14735 1-1019)
Summary of the method: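 Recombinant WT-IDE (2 nM) and FRET1 substrate (5 μM) were monitored continuously at 3-s intervals, starting immediately after adding inhibitor at several concentrations. Curve fits gave observed rate constants, which were plotted against inhibitor concentration. A hyperbolic fit gave kinhib and KM. LE was taken as ΔG/heavy atoms using KM; SEI as pKM/tPSA/100 Å2.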

[6] = chemical stability in PBS; type: physicochemical
[7] = target: T4, extracellular IDE (Homo sapiens, UniProt P14735); experiment: cell-based IDE activity assay
T4 sequence (P14735 1-1019): T1 sequence (P14735 1-1019)
Summary of the method: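 Extracellular IDE secreted by HEK-293 cells, harvested mechanically rather than by trypsin, served as the endogenous enzyme source. Activity was read by fluorescence polarization with fluoresceinated, biotinylated Aß peptide (FAßB) in DTT-free solutions. The primary screen used a nominal compound concentration of 6 μM. Confirmed hits were retested in dose-response format to give apparent IC50.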

[8] = test system: cysteines (proteome-wide); experiment: proteome-wide activity-based protein-profiling assay
[9] = liver microsome stability, rat; type: in vitro ADME; conditions: rat liver microsomes

BEI (binding efficiency index, pIC50^app/MW, kDa) [1]: 15
IC50 ([1]; read-out: IC50^app cell-free, Table 2): 63 nM
IC50 ([1]; read-out: IC50^app in vitro, FRET1, Table 3, n=5): 63 ± 8.1 nM
Liver microsome stability, Human [2]: > 120 min
IC50 [3]: 82 ± 20.2 nM
solubility [4]: 5.1 µM (≈ 2.45 µg/mL)
kinhib ([5]; Table 3, n=5): 13.4 ± 2.7 (n=5) min^−1
kinhib ([5]; WT-IDE 2 nM, FRET1 5 μM, rate constant of irreversible step): 13.4 min⁻¹
LE (ligand efficiency, ΔG/HA) ([5]; calculated using KM value): 0.234 kcal mol^−1 HA^−1
Chemical stability in PBS [6]: >> 48 hr.
IC50 ([7]; read-out: IC50^app cell-based, Table 2): 110 nM
IC50 ([7]; read-out: IC50^app in cells, FAßB, Table 3, n=4): 110 ± 12 nM
Liver microsome stability, Rat [9]: 50 min
Compound: O=c1c2cc(F)ccc2sn1-c1cc(S(=O)(=O)N2CCOCC2)ccc1N1CCOCC1 [Compound 8, 5-fluoro-2-(2-morpholin-4-yl-5-morpholin-4-ylsulfonylphenyl)-1,2-benzothiazol-3-one]
reactivity with cysteines in proteome-wide activity-based protein profiling [8]: minimal reactivity
